Experimental data of several laboratories.
Protocols differ between the studies behind these lines.
LRRK2: Leucine-rich repeat serine/threonine-protein kinase 2 (LRRK2, Homo sapiens, UniProt Q5S007)
LRRK2 G2019S: Leucine-rich repeat serine/threonine-protein kinase 2 (LRRK2, Homo sapiens, UniProt Q5S007, G2019S)

Nc1ncc2c(n1)-c1c([nH]c3ccc(C#CC4CC4)cc13)CCCC2 — remaining binding (LRRK2; binding; competition with immobilised ligand; 1 µM): 83%
CCC(=N\O)/C(C)=C/c1ccc(F)cc1 — remaining binding (LRRK2; cell-free assay; competition with immobilised ligand; 1 µM): 90%
O=C(NCCCN1CCOCC1)c1ccc(Nc2ncc(Cl)c(-c3ccc(Cl)s3)n2)cc1 — remaining binding (LRRK2 G2019S; binding; competition with immobilised ligand; 1 µM): 10%
O=C(O)[C@@H]1[C@@H](Cn2nnc3ccccc3c2=O)CC[C@H]1C(=O)c1ccc(OCCC2CCOCC2)cc1 — remaining binding (LRRK2 G2019S; cell-free assay; competition with immobilised ligand; 1 µM): 100%
CC1CCCN1c1nccc(-c2cnn3ncccc23)n1 (stereo not shown) — remaining binding (LRRK2; binding; 1 µM): 100%
CS(=O)(=O)NCC[C@H](NC(=O)c1cncc2c1cnn2-c1ccc(F)cc1)c1ccnc(S(C)(=O)=O)c1 — remaining binding (LRRK2; cell-free assay; competition with immobilised ligand; 1 µM): 86%
C[C@H]1CCN(c2nccc(-c3cnn4ncccc34)n2)C1 — remaining binding (LRRK2; binding; 1 µM): 67%
O=C(Nc1cnc(Oc2ccc(F)cc2)nc1)N1CCc2ncccc2[C@@H]1c1ccc(F)cc1 — remaining binding (LRRK2; cell-free assay; competition with immobilised ligand; 1 µM): 83%
CN(C)c1ncc(F)c(-c2cnn3ncccc23)n1 — remaining binding (LRRK2 G2019S; binding; 1 µM): 100%
O=C(NCC1CCOCC1)c1n[nH]cc1NC(=O)c1c(F)cccc1F — remaining binding (LRRK2; binding; competition with immobilised ligand; 1 µM): 76%
C[C@@H]1CN(c2cc(-c3nn(C)c4ccc(OC5(C)CC5)cc34)ncn2)C[C@H](C)O1 — remaining binding (LRRK2; binding; competition with immobilised ligand; 1 µM): 22%
CN(c1nccc(-c2cnn3ncccc23)n1)C1CC1 — remaining binding (LRRK2 G2019S; binding; 1 µM): 100%
C=CC(=O)N1CCC(C(=O)NCC(=O)N2CCN(c3nc(-c4cnc(N)nc4C(F)F)nc(N4CCOCC4)n3)CC2)CC1 — remaining binding (LRRK2 G2019S; binding; competition with immobilised ligand; 1 µM): 79%
CNCc1ccccc1-c1csc([C@@H](C)Nc2nc(C)nc3cc(OC)c(OC)cc23)c1 — remaining binding (LRRK2 G2019S; cell-free assay; competition with immobilised ligand; 1 µM): 72%
CNC(=O)[C@@H]1CC[C@@H](n2c(-c3ccc4cnccc4c3)nc3ccc(C(=O)NCc4cccc(C(N)=O)c4)cc32)C1 — remaining binding (LRRK2; binding; competition with immobilised ligand; 1 µM): 100%
CN(C)c1nccc(-c2cnc3ncccn23)n1 — remaining binding (LRRK2; binding; 1 µM): 61%
COc1cnc(Nc2cccc(S(N)(=O)=O)c2)nc1N1CCN(c2ccccc2)CC1 — remaining binding (LRRK2 G2019S; binding; competition with immobilised ligand; 1 µM): 95%
O=C(c1ccc(Nc2nccc(-c3cc4ccccc4s3)n2)cc1)N1CCC(N2CCCC2)CC1 — remaining binding (LRRK2 G2019S; binding; competition with immobilised ligand; 1 µM): 16%
N[C@H]1CCN(c2nccc(-c3cnn4ncccc34)n2)C1 — remaining binding (LRRK2; binding; 1 µM): 100%
Cn1cc(Cl)c2c(Oc3c(F)cc(Nc4cc(Cl)nc(N)n4)cc3F)ccnc21 — remaining binding (LRRK2; cell-free assay; competition with immobilised ligand; 0.1 µM): 75%
COc1ccnn2ncc(-c3ccnc(N(C)C)n3)c12 — remaining binding (LRRK2 G2019S; binding; 1 µM): 100%
Cc1cnc(Nc2ccc(C(=O)N3CCC(N4CCCC4)CC3)cc2)nc1-c1cc2ccccc2s1 — remaining binding (LRRK2 G2019S; binding; competition with immobilised ligand; 1 µM): 2.8%
